Results from ChEMBL document CHEMBL3352255, “Tailor-made fluorescent trilobolide to study its biological relevance” (J Med Chem, 2014).
pIC50: −log10 of the molar value. Activity calls are given as the source filed them. No cut-off for these calls is given here.

Experiments:
[1] = Cellular uptake in HEK293T cells at 1 uM after 20 mins by fluorescence microscopy; type: ADME, cell-based; details: human, hek-293t
How it was run: (§1)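 Uptake into living cells was followed by fluorescence microscopy at 10, 20 and 40 min and at 1, 3, 5 and 24 h. Green-emitting Bodipy conjugates were given at 1 μM. A Bodipy dye-only stain served as control for dye-driven localisation.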

[2] = tested on: HT-29; test: Cytotoxicity against human HT-29 cells after 48 hrs by WST-1 assay; type: functional, cell-based; details: HT-29, 48 h
How it was run: (§2)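 Dark cytotoxicity (no light exposure) by WST-1 tetrazolium-to-formazan conversion reflecting metabolic activity; compounds tested at concentrations up to 50 μM for 24, 48 or 72 h; IC50 taken as concentration giving 50% inhibition of cell viability.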

[3] = Cytotoxicity against human PC3 cells after 72 hrs by WST-1 assay; type: functional, cell-based; details: PC-3, 72 h; how it was run: as §2
[4] = tested on: HeLa; test: Cellular uptake in human HeLa cells at 1 uM after 20 mins by fluorescence microscopy; type: ADME, cell-based; how it was run: as §1
[5] = tested on: LNCaP; test: Cytotoxicity against human LNCAP cells after 72 hrs by WST-1 assay; type: functional, cell-based; how it was run: as §2
[6] = tested on: LNCaP; test: Cytotoxicity against human LNCAP cells after 48 hrs by WST-1 assay; type: functional, cell-based; how it was run: as §2
[7] = tested on: MCF7; test: Cytotoxicity against human MCF7 cells after 72 hrs by WST-1 assay; type: functional, cell-based; details: MCF7, 72 h; how it was run: as §2
[8] = tested on: U2OS; test: Cellular uptake in human U2OS cells at 1 uM after 10 to 20 mins by fluorescence microscopy; type: ADME, cell-based; how it was run: as §1
[9] = tested on: MCF7; test: Cytotoxicity against human MCF7 cells after 48 hrs by WST-1 assay; type: functional, cell-based; details: MCF7, 48 h; how it was run: as §2
[10] = tested on: C2C12; test: Cellular uptake in mouse C2C12 cells at 1 uM after 20 mins by fluorescence microscopy; type: ADME, cell-based; details: c2c12, 20 min; how it was run: as §1
[11] = Cellular uptake in Endoplasmic reticulum of human PC3 cells at 1 uM after 1 hr by fluorescence microscopy; type: ADME, cell-based; details: pc-3, 1 h
How it was run: (§3)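 Live-cell fluorescence microscopy of cells exposed to Bodipy-labelled conjugates at 1 μM for 1 h. ER was co-stained with ER-Tracker Blue-White DPX (100 nM, 20 min) to check colocalisation. A Bodipy dye-only stain served as control.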

[12] = tested on: C2C12; test: Cytotoxicity against mouse C2C12 cells after 24 hrs by WST-1 assay; type: functional, cell-based; details: C2C12, 24 h; how it was run: as §2
[13] = organism: Rattus norvegicus; test: Induction of LPS-induced NO production in rat peritoneal cells at 1 to 10 uM after 24 hrs using DAR-2 probe by fluorescence assay; type: functional, cell-based
How it was run: (§4)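 Rat peritoneal cells were treated with conjugates at 0.01–100.0 μM for 24 h. NO production was compared with untreated cells. LPS (100 pg·mL−1) and trilobolide (0.1 μM) were included as references. Data are mean ± SEM of three independent experiments, n = 6.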

[14] = Cellular uptake in human PC3 cells at 1 uM after 20 mins by fluorescence microscopy; type: ADME, cell-based; details: pc-3, 20 min; how it was run: as §1
[15] = tested on: U2OS; test: Cellular uptake in human U2OS cells at 1 uM after 20 mins by fluorescence microscopy; type: ADME, cell-based; how it was run: as §1
[16] = Cytotoxicity against human PC3 cells after 48 hrs by WST-1 assay; type: functional, cell-based; details: PC-3, 48 h; how it was run: as §2
[17] = tested on: MCF7; test: Cellular uptake in human MCF7 cells at 1 uM after 20 mins by fluorescence microscopy; type: ADME, cell-based; details: mcf7, 20 min; how it was run: as §1
[18] = tested on: C2C12; test: Cytotoxicity against mouse C2C12 cells after 72 hrs by WST-1 assay; type: functional, cell-based; details: C2C12, 72 h; how it was run: as §2
[19] = Cellular uptake in Endoplasmic reticulum of human LNCAP cells at 1 uM after 1 hr by fluorescence microscopy; type: ADME, cell-based; how it was run: as §3
[20] = tested on: U2OS; test: Induction of LPS-induced NO production in human U2OS cells at 40 uM after 24 hrs using DAR-2 probe by fluorescence assay; type: functional, cell-based
How it was run: (§5)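 NO in living cells (PC-3, LNCaP, MCF-7, U-2 OS) was imaged by fluorescence microscopy with the NO-specific red-emitting probe DAR-2 after compound stimulation.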

[21] = tested on: PC-3; test: Induction of mitochondria fragmentation in human PC3 cells at 1 uM after 10 to 40 mins by fluorescence microscopy; type: functional, cell-based
How it was run: (§6)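 Live cells were treated with 1 μM Bodipy conjugates for at least 40 min and then co-stained with MitoTracker Red FM (100 nM, 10 min). Imaging by fluorescence microscopy assessed colocalisation with the green signal and the state of the mitochondrial network.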

[22] = tested on: LNCaP; test: Induction of LPS-induced NO production in human LNCAP cells at 40 uM after 24 hrs using DAR-2 probe by fluorescence assay; type: functional, cell-based; how it was run: as §5
[23] = tested on: U2OS; test: Induction of mitochondria fragmentation in human U2OS cells at 1 uM after 10 to 40 mins by fluorescence microscopy; type: functional, cell-based; how it was run: as §6
[24] = Cellular uptake in mitochondria of human PC3 cells at 1 uM after 10 to 40 mins by fluorescence microscopy; type: ADME; details: pc-3, 1 µM; how it was run: as §6
[25] = Cytotoxicity against human MIAPaCa2 cells after 48 hrs by WST-1 assay; type: functional, cell-based; details: MIA PaCa-2, 48 h; how it was run: as §2
[26] = organism: Rattus norvegicus; test: Induction of LPS-induced NO production in rat peritoneal cells at 40 uM after 24 hrs using DAR-2 probe by fluorescence assay; type: functional, cell-based; how it was run: as §4
[27] = tested on: MCF7; test: Induction of LPS-induced NO production in human MCF7 cells at 40 uM after 24 hrs using DAR-2 probe by fluorescence assay; type: functional, cell-based; how it was run: as §5
[28] = Cellular uptake in mitochondria of human U2OS cells at 1 uM after 10 to 40 mins by fluorescence microscopy; type: ADME; how it was run: as §6
[29] = tested on: U2OS; test: Cytotoxicity against human U2OS cells after 24 hrs by WST-1 assay; type: functional, cell-based; how it was run: as §2
[30] = tested on: A549; test: Cellular uptake in human A549 cells at 1 uM after 20 mins by fluorescence microscopy; type: ADME, cell-based; details: a549, 20 min; how it was run: as §1
[31] = tested on: U2OS; test: Cellular uptake in human U2OS cells at 1 uM after 40 mins to 24 hrs by fluorescence microscopy; type: ADME, cell-based; how it was run: as §1
[32] = organism: Rattus norvegicus; test: Induction of LPS-induced NO production in rat peritoneal cells after 24 hrs using DAR-2 probe by fluorescence assay; type: functional, cell-based
[33] = Cellular uptake in human MIAPaCa2 cells at 1 uM after 20 mins by fluorescence microscopy; type: ADME, cell-based; details: mia paca-2, 20 min; how it was run: as §1
[34] = tested on: U2OS; test: Induction of ER stress in Endoplasmic reticulum of human U2OS cells assessed as small vesicle formation from ER network at 1 uM after 3 to 5 hrs by fluorescence microscopy; type: functional, cell-based
How it was run: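 U-2 OS live cells were incubated with conjugates at 1 μM for 1, 3 and 5 h. Fluorescence microscopy was used to score small vesicles or pouches budding from the ER network.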

[35] = Cellular uptake in human MIAPaCa2 cells at 1 uM after 40 mins to 24 hrs by fluorescence microscopy; type: ADME, cell-based; details: mia paca-2, 1 µM; how it was run: as §1
[36] = tested on: U2OS; test: Cellular uptake in human U2OS cells at 2 uM after 0.5 to 24 hrs by fluorescence microscopy; type: ADME, cell-based
How it was run: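 U-2 OS live cells were imaged by fluorescence microscopy across a range of conjugate concentrations and time points from 0.5 to 24 h. The intracellular signal plateau was then assessed.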

[37] = tested on: LNCaP; test: Cellular uptake in human LNCAP cells at 1 uM after 40 mins to 24 hrs by fluorescence microscopy; type: ADME, cell-based; how it was run: as §1
[38] = tested on: LNCaP; test: Cytotoxicity against human LNCAP cells after 24 hrs by WST-1 assay; type: functional, cell-based; how it was run: as §2
[39] = tested on: PC-3; test: Induction of LPS-induced NO production in human PC3 cells at 40 uM after 24 hrs using DAR-2 probe by fluorescence assay; type: functional, cell-based; how it was run: as §5
[40] = tested on: U2OS; test: Cytotoxicity against human U2OS cells after 48 hrs by WST-1 assay; type: functional, cell-based; how it was run: as §2

Structure (SMILES)	Drug uptake [1]	pIC50 [2]	pIC50 [3]	Drug uptake [4]	pIC50 [5]	pIC50 [6]	pIC50 [7]	Drug uptake [8]	pIC50 [9]	Drug uptake [10]	Drug uptake [11]	pIC50 [12]	Activity [13]	Drug uptake [14]	Drug uptake [15]	pIC50 [16]	Drug uptake [17]	pIC50 [18]	Drug uptake [19]	Activity [20]	also measured
C/C=C(/C)C(=O)O[C@@H]1C[C@H]2C(=C1C)[C@@H]1OC(=O)[C@@](C)(O)[C@@]1(O)[C@@H](OC(=O)CCOCCOCCOCCOCCn1cc(COc3ccc(C4=C5C=CC=[N+]5[B-](F)(F)n5cccc54)cc3)nn1)C[C@]2(C)OC(C)=O	Active	4.85	5.39	Active	4.69	6.40	5.22	Active	5.20	Active	Active	5.10	Active	Active	Active	5.51	Active	4.84	Active	Active	Activity [21]: Active; Activity [22]: Active; Activity [23]: Active; Drug uptake [24]: Not Active; pIC50 [25]: 5.00; Activity [26]: Active; Activity [27]: Active; Drug uptake [28]: Not Active; pIC50 [29]: < 4.30; Drug uptake [30]: Active; Drug uptake [31]: Not Active; Activity [32]: Dose-dependent effect; Drug uptake [33]: Active; Activity [34]: Active; Drug uptake [35]: Active; Drug uptake [36]: Active; Drug uptake [37]: Active; pIC50 [38]: 5.13; Activity [39]: Active; pIC50 [40]: 5.27
C/C=C(/C)C(=O)O[C@@H]1C[C@H]2C(=C1C)[C@@H]1OC(=O)[C@@](C)(O)[C@@]1(O)[C@@H](OC(=O)CCCCn1cc(COc3ccc(C4=C5C=CC=[N+]5[B-](F)(F)n5cccc54)cc3)nn1)C[C@]2(C)OC(C)=O	Active	< 4.30	5.42	Active	< 4.30	5.01	4.97	Active	4.89	Active	Active	< 4.30	Active	Active	Active	5.34	Active	4.82	Active	Active	Activity [21]: Active; Activity [22]: Active; Activity [23]: Active; Drug uptake [24]: Not Active; pIC50 [25]: 4.36; Activity [26]: Active; Activity [27]: Active; Drug uptake [28]: Not Active; pIC50 [29]: 4.59; Drug uptake [30]: Active; Drug uptake [31]: Not Active; Activity [32]: Dose-dependent effect; Drug uptake [33]: Active; Activity [34]: Active; Drug uptake [35]: Active; Drug uptake [36]: Active; Drug uptake [37]: Active; pIC50 [38]: 4.90; Activity [39]: Active; pIC50 [40]: 4.88
